# Results as given in ChEMBL document CHEMBL1926577, “Novel 1,3,4-heterodiazole analogues: synthesis and in-vitro antitumor activity” (2012).
# How the values were obtained:
# Format in all cases: functional
# [1] = system: SNB-19; experiment: Growth inhibition of human SNB19 cells at 10 uM after 48 hrs by coulter counter method; conditions: SNB-19, 48 h, read-out: GI
# Procedure, shortened: (§1)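 NCI 60-cell-line panel, single dose. Compound dissolved first in DMSO, then diluted in phosphate-buffered saline so that every final dilution held under 1% DMSO. Duplicate wells received cells at 6 × 10⁴ cells/ml. Controls held PBS/DMSO at the same dilution. Plates were incubated 48 h at 37 °C under 5% CO₂. Cells were then diluted 10-fold in saline and counted on a Coulter counter, with counts corrected for the dilution. Results are given as percent growth inhibition.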
# [2] = system: CAKI-1; experiment: Growth inhibition of human Caki1 cells at 10 uM after 48 hrs by coulter counter method; conditions: CAKI-1, 48 h, read-out: GI; procedure, shortened: as §1
# [3] = system: BT-549; experiment: Growth inhibition of human BT549 cells at 10 uM after 48 hrs by coulter counter method; conditions: BT-549, 48 h, read-out: GI; procedure, shortened: as §1
# [4] = system: NCI-H322M; experiment: Growth inhibition of human NCI-H322M cells at 10 uM after 48 hrs by coulter counter method; conditions: read-out: GI; procedure, shortened: as §1
# [5] = system: KM12; experiment: Growth inhibition of human KM12 cells at 10 uM after 48 hrs by coulter counter method; conditions: KM12, 48 h, read-out: GI; procedure, shortened: as §1
# [6] = system: HL-60(TB); experiment: Growth inhibition of human HL-60(TB) cells at 10 uM after 48 hrs by coulter counter method; conditions: HL-60, 48 h, read-out: GI
# Procedure, shortened: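 Single-dose screen on the NCI 60-line panel (leukemia subpanel). Compound is dissolved in DMSO and diluted in PBS, with final DMSO below 1%. Duplicate wells hold 6 × 10⁴ cells/ml at 37 °C, 5% CO₂, for 48 h. Cells are counted by Coulter counter after 10-fold saline dilution. Read-out is percent growth versus PBS/DMSO controls, expressed as % growth inhibition.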
# [7] = system: NCI-H226; experiment: Growth inhibition of human NCI-H226 cells at 10 uM after 48 hrs by coulter counter method; conditions: NCI-H226, 48 h, read-out: GI; procedure, shortened: as §1
# [8] = system: MDA-MB-435; experiment: Growth inhibition of human MDA-MB-435 cells at 10 uM after 48 hrs by coulter counter method; conditions: MDA-MB-435, 48 h, read-out: GI; procedure, shortened: as §1
# [9] = system: Malme-3M; experiment: Growth inhibition of human MALME-3M cells at 10 uM after 48 hrs by coulter counter method; conditions: read-out: GI; procedure, shortened: as §1
# [10] = system: NCI/ADR-RES; experiment: Growth inhibition of human NCI/ADR-RES cells at 10 uM after 48 hrs by coulter counter method; conditions: read-out: GI; procedure, shortened: as §1
# [11] = system: UACC-257; experiment: Growth inhibition of human UACC257 cells at 10 uM after 48 hrs by coulter counter method; conditions: UACC-257, 48 h, read-out: GI; procedure, shortened: as §1
# [12] = system: SF-295; experiment: Growth inhibition of human SF295 cells at 10 uM after 48 hrs by coulter counter method; conditions: SF-295, 48 h, read-out: GI; procedure, shortened: as §1
# [13] = system: U-251; experiment: Growth inhibition of human U251 cells at 10 uM after 48 hrs by coulter counter method; conditions: U-251, 48 h, read-out: GI; procedure, shortened: as §1
# [14] = system: A549; experiment: Growth inhibition of human A549 cells at 10 uM after 48 hrs by coulter counter method; conditions: A549, 48 h, read-out: GI; procedure, shortened: as §1
# [15] = system: MCF7; experiment: Growth inhibition of human MCF7 cells at 10 uM after 48 hrs by coulter counter method; conditions: MCF7, 48 h, read-out: GI; procedure, shortened: as §1
# [16] = system: SK-MEL-28; experiment: Growth inhibition of human SK-MEL-28 cells at 10 uM after 48 hrs by coulter counter method; conditions: SK-MEL-28, 48 h, read-out: GI; procedure, shortened: as §1
# [17] = system: HCT-116; experiment: Growth inhibition of human HCT116 cells at 10 uM after 48 hrs by coulter counter method; conditions: HCT-116, 48 h, read-out: GI; procedure, shortened: as §1
# [18] = system: CCRF-CEM; experiment: Growth inhibition of human CCRF-CEM cells at 10 uM after 48 hrs by coulter counter method; conditions: read-out: GI; procedure, shortened: as §1
# [19] = system: TK-10; experiment: Growth inhibition of human TK10 cells at 10 uM after 48 hrs by coulter counter method; conditions: TK-10, 48 h, read-out: GI; procedure, shortened: as §1
# [20] = system: SR; experiment: Growth inhibition of human SR cells at 10 uM after 48 hrs by coulter counter method; conditions: read-out: GI; procedure, shortened: as §1
# [21] = system: SN12C; experiment: Growth inhibition of human SN12C cells at 10 uM after 48 hrs by coulter counter method; conditions: read-out: GI; procedure, shortened: as §1
# [22] = system: SK-MEL-5; experiment: Growth inhibition of human SK-MEL-5 cells at 10 uM after 48 hrs by coulter counter method; conditions: SK-MEL-5, 48 h, read-out: GI; procedure, shortened: as §1
# [23] = system: NCI-H522; experiment: Growth inhibition of human NCI-H522 cells at 10 uM after 48 hrs by coulter counter method; conditions: NCI-H522, 48 h, read-out: GI; procedure, shortened: as §1
# [24] = system: OVCAR-8; experiment: Growth inhibition of human OVCAR8 cells at 10 uM after 48 hrs by coulter counter method; conditions: OVCAR-8, 48 h, read-out: GI; procedure, shortened: as §1
# [25] = system: M14; experiment: Growth inhibition of human M14 cells at 10 uM after 48 hrs by coulter counter method; conditions: M14, 48 h, read-out: GI; procedure, shortened: as §1
# [26] = system: T47D; experiment: Growth inhibition of human T47D cells at 10 uM after 48 hrs by coulter counter method; conditions: read-out: GI; procedure, shortened: as §1
# [27] = system: RPMI-8226; experiment: Growth inhibition of human RPMI8226 cells at 10 uM after 48 hrs by coulter counter method; conditions: RPMI-8226, 48 h, read-out: GI; procedure, shortened: as §1
# [28] = system: NCI-H23; experiment: Growth inhibition of human NCI-H23 cells at 10 uM after 48 hrs by coulter counter method; conditions: NCI-H23, 48 h, read-out: GI; procedure, shortened: as §1
# [29] = system: SF-268; experiment: Growth inhibition of human SF268 cells at 10 uM after 48 hrs by coulter counter method; conditions: SF-268, 48 h, read-out: GI; procedure, shortened: as §1
# [30] = system: PC-3; experiment: Growth inhibition of human PC3 cells at 10 uM after 48 hrs by coulter counter method; conditions: PC-3, 48 h, read-out: GI; procedure, shortened: as §1
# [31] = system: 786-0; experiment: Growth inhibition of human 786-0 cells at 10 uM after 48 hrs by coulter counter method; conditions: 786-0, 48 h, read-out: GI; procedure, shortened: as §1
# [32] = system: UO-31; experiment: Growth inhibition of human UO31 cells at 10 uM after 48 hrs by coulter counter method; conditions: UO-31, 48 h, read-out: GI; procedure, shortened: as §1
# [33] = system: A498; experiment: Growth inhibition of human A498 cells at 10 uM after 48 hrs by coulter counter method; conditions: A498, 48 h, read-out: GI; procedure, shortened: as §1
# [34] = system: K562; experiment: Growth inhibition of human K562 cells at 10 uM after 48 hrs by coulter counter method; conditions: K562, 48 h, read-out: GI; procedure, shortened: as §1
# [35] = system: HCT-15; experiment: Growth inhibition of human HCT15 cells at 10 uM after 48 hrs by coulter counter method; conditions: HCT-15, 48 h, read-out: GI; procedure, shortened: as §1
# [36] = system: ACHN; experiment: Growth inhibition of human ACHN cells at 10 uM after 48 hrs by coulter counter method; conditions: read-out: GI; procedure, shortened: as §1
# [37] = system: SK-MEL-2; experiment: Growth inhibition of human SK-MEL-2 cells at 10 uM after 48 hrs by coulter counter method; conditions: SK-MEL-2, 48 h, read-out: GI; procedure, shortened: as §1
# [38] = system: EKVX; experiment: Growth inhibition of human EKVX cells at 10 uM after 48 hrs by coulter counter method; conditions: read-out: GI; procedure, shortened: as §1
# [39] = system: UACC-62; experiment: Growth inhibition of human UACC62 cells at 10 uM after 48 hrs by coulter counter method; conditions: UACC-62, 48 h, read-out: GI; procedure, shortened: as §1
# [40] = system: IGROV-1; experiment: Growth inhibition of human IGROV1 cells at 10 uM after 48 hrs by coulter counter method; conditions: IGROV-1, 48 h, read-out: GI; procedure, shortened: as §1
# [41] = system: HT-29; experiment: Growth inhibition of human HT-29 cells at 10 uM after 48 hrs by coulter counter method; conditions: HT-29, 48 h, read-out: GI; procedure, shortened: as §1
# [42] = system: LOX IMVI; experiment: Growth inhibition of human LOXIMVI cells at 10 uM after 48 hrs by coulter counter method; conditions: read-out: GI; procedure, shortened: as §1
# [43] = system: SNB-75; experiment: Growth inhibition of human SNB75 cells at 10 uM after 48 hrs by coulter counter method; conditions: SNB-75, 48 h, read-out: GI; procedure, shortened: as §1
# [44] = system: MDA-MB-468; experiment: Growth inhibition of human MDA-MB-468 cells at 10 uM after 48 hrs by coulter counter method; conditions: MDA-MB-468, 48 h, read-out: GI; procedure, shortened: as §1
# [45] = system: MOLT-4; experiment: Growth inhibition of human MOLT4 cells at 10 uM after 48 hrs by coulter counter method; conditions: MOLT-4, 48 h, read-out: GI; procedure, shortened: as §1
compound,measurement,setting,value
O=C1N=C2SC(c3ccccc3)=NN2C1=O,inhibition of growth at 10 µM,[1],< 10%
same,inhibition of growth at 10 µM,[2],< 10%
same,inhibition of growth at 10 µM,[3],< 10%
same,inhibition of growth at 10 µM,[4],10.8%
same,inhibition of growth at 10 µM,[5],< 10%
same,inhibition of growth at 10 µM,[6],< 10%
same,inhibition of growth at 10 µM,[7],< 10%
same,inhibition of growth at 10 µM,[8],< 10%
same,inhibition of growth at 10 µM,[9],< 10%
same,inhibition of growth at 10 µM,[10],< 10%
same,inhibition of growth at 10 µM,[11],15.5%
same,inhibition of growth at 10 µM,[12],< 10%
same,inhibition of growth at 10 µM,[13],< 10%
same,inhibition of growth at 10 µM,[14],< 10%
same,inhibition of growth at 10 µM,[15],< 10%
same,inhibition of growth at 10 µM,[16],< 10%
same,inhibition of growth at 10 µM,[17],< 10%
same,inhibition of growth at 10 µM,[18],< 10%
same,inhibition of growth at 10 µM,[19],< 10%
same,inhibition of growth at 10 µM,[20],< 10%
same,inhibition of growth at 10 µM,[21],< 10%
same,inhibition of growth at 10 µM,[22],< 10%
same,inhibition of growth at 10 µM,[23],12.4%
same,inhibition of growth at 10 µM,[24],< 10%
same,inhibition of growth at 10 µM,[25],< 10%
same,inhibition of growth at 10 µM,[26],< 10%
same,inhibition of growth at 10 µM,[27],12.6%
same,inhibition of growth at 10 µM,[28],< 10%
same,inhibition of growth at 10 µM,[29],< 10%
same,inhibition of growth at 10 µM,[30],10.7%
same,inhibition of growth at 10 µM,[31],< 10%
same,inhibition of growth at 10 µM,[32],25.7%
same,inhibition of growth at 10 µM,[33],< 10%
same,inhibition of growth at 10 µM,[34],< 10%
same,inhibition of growth at 10 µM,[35],< 10%
same,inhibition of growth at 10 µM,[36],< 10%
same,inhibition of growth at 10 µM,[37],< 10%
same,inhibition of growth at 10 µM,[38],< 10%
same,inhibition of growth at 10 µM,[39],< 10%
same,inhibition of growth at 10 µM,[40],< 10%
same,inhibition of growth at 10 µM,[41],< 10%
same,inhibition of growth at 10 µM,[42],< 10%
same,inhibition of growth at 10 µM,[43],< 10%
same,inhibition of growth at 10 µM,[44],< 10%
same,inhibition of growth at 10 µM,[45],< 10%
